In PMC12399198 (Acta Pharmaceutica Sinica. B, 2025):
Peptide text beside a SMILES is read from it. * marks the point of attachment. Cbz = O=C(OCc1ccccc1)*

Experiments:
[1] = tested on: OVA-induced AR mouse model; assay: OVA-induced AR mouse model; format: in vivo; details: OVA-induced AR mice
Procedure, shortened: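 Male C57BL/6 mice, 6 weeks old, sensitised i.p. with OVA/alum (1:1) weekly for 3 weeks. Then challenged i.n. with OVA 2 mg/20 µL daily for 7 days. Test compound given i.n. at 0, 5, 10 or 20 mg/kg in 5% DMSO/45% PEG400/50% PBS, once daily, 6 h before each challenge; dexamethasone 1 mg/kg as reference. Sneezes and nasal rubs counted blinded for 10 min, starting 10 min after challenge; n = 8.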

Keap1 = Keap1 (Homo sapiens, UniProt Q14145); assay: Keap1 degradation in MDA-MB-231 cells; format: cell-based; details: 24 h, dose-dependent
Keap1, sequence (Q14145 whole entry): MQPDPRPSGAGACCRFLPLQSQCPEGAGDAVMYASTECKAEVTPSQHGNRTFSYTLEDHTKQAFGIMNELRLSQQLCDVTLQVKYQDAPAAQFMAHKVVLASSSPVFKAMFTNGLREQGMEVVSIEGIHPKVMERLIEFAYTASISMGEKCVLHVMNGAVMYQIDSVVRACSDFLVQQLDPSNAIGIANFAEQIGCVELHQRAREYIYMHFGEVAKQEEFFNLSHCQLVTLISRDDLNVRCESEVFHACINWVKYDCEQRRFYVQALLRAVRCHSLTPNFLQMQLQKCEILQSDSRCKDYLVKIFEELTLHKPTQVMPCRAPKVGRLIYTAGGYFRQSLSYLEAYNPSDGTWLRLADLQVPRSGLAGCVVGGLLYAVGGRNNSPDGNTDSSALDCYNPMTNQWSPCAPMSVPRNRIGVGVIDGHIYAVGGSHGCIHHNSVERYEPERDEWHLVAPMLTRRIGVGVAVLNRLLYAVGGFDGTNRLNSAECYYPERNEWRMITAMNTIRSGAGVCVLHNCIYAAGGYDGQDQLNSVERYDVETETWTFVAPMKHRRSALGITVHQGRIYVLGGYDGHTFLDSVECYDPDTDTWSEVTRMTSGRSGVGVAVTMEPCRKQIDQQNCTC

SMILES | allergic nasal symptoms (number of nasal rubbing and sneezing every 10 min) ([1]; i.n. daily for 7 days, 8 at 5, 10, 20 mg/kg, DEX 1 mg/kg) | CD45+ cells in nasal mucosa (IHC staining) ([1]; DEX or high dose of 8) | eosinophil infiltration within the nasal mucosa (Giemsa staining) ([1]; DEX or high dose of 8) | effect on Keap1 levels (Keap1)
C[C@@H]1C[C@H]2[C@@H]3CCC4=CC(=O)C=C[C@]4(C)[C@@]3(F)[C@@H](O)C[C@]2(C)[C@@]1(O)C(=O)CO [DEX, Dexamethasone] | decreased | reduced | significantly reduced | –
CC(C)C[C@@H](C=O)NC(=O)[C@H](CC(C)C)NC(=O)[C@H](CC(C)C)NC(=O)OCc1ccccc1 [MG132] (Cbz-Leu-Leu-Leu-aldehyde) | – | – | – | decreasing Keap1 levels
